Publication PMC12399195 (Acta Pharmaceutica Sinica. B, 2025)
Where a chain is given by its changes, count along the chain named.

What was measured:
Notum [1] = biological target: T1, Notum (Homo sapiens, UniProt Q6P988); assay: Notum inhibition assay, DO as fluorogenic substrate; assay type: biochemical
T1 sequence (Q6P988 20-496): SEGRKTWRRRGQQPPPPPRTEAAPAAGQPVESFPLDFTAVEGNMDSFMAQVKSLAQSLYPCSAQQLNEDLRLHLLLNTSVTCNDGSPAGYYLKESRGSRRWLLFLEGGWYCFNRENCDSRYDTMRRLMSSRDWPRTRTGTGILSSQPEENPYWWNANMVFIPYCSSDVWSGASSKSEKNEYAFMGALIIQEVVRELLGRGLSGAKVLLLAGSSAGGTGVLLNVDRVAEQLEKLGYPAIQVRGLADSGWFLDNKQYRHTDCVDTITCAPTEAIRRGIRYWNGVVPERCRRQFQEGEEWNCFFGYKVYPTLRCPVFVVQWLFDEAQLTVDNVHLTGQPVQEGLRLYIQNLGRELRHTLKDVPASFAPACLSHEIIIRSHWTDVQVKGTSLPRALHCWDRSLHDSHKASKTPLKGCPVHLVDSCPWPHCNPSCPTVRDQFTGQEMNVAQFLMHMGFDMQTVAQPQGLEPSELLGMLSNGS

Notum [2] = biological target: T1, Notum; assay: Notum inhibition assay, OPTS as substrate; assay type: biochemical
F268G Notum = biological target: T2, F268G Notum (Homo sapiens, UniProt Q6P988, F268G); assay: Inhibition of DO hydrolysis in F268G Notum mutant; assay type: biochemical
T2 sequence (Q6P988 20-496 F268G): T1 sequence (Q6P988 20-496) with F249G

healthy mice = assay: Toxicity test in healthy mice; assay type: in vivo, C57BL/6J mice; conditions: 200 mg/kg oral
MC3T3-E1 cells [3] = assay: Cell viability; assay type: cell-based; conditions: for cytotoxicity towards MC3T3-E1 cells: 0–20 μmol/L, 96 h
MC3T3-E1 cells [4] = assay: ALP staining, osteoblast differentiation in DXMS-challenged MC3T3-E1 cells; assay type: cell-based; conditions: 7 days
Summary of the method: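 MC3T3-E1 cells were kept in DMEM with 10% FBS and 1% penicillin–streptomycin at 37 °C under 5% CO₂. Cells were seeded at 2×10^3 cells/well and grown 24 h, then switched to inducible medium. DXMS and test compound were added together for seven days, with medium changed every two days. Cells were fixed 15 min in 4% paraformaldehyde at room temperature, PBS-washed, BCIP/NBT ALP-stained, imaged and quantified.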

MC3T3-E1 cells [5] = assay: Alizarin red S staining, calcification in DXMS-challenged MC3T3-E1 cells; assay type: cell-based; conditions: DXMS-challenged (200 μmol/L) MC3T3-E1 cells, 21 days
Wnt/β-catenin signaling = assay type: cell-based; conditions: DXMS-challenged MC3T3-E1 cells, 7 days
[6] = Tissue distribution in mice after gavage; assay type: in vivo, C57BL/6J mice
Summary of the method: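 Twenty male C57BL/6J mice (6 weeks, 18–20 g) were randomised into four groups: control, 1 h, 2 h and 3 h. Test compound in 0.5% CMC-Na was given once by gavage. Mice were anaesthetised at 0, 1, 2 or 3 h, and blood and organs including femur were removed. Samples were centrifuged at 20,000 × g, 4 °C, 30 min, and compound concentration was determined by LC–MS/MS.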

[7] = test system: DXMS-induced osteoporotic mice; assay: In vivo anti-osteoporosis test in DXMS-induced osteoporotic mice; set-up: species or system C57BL/6J mice; conditions: for effect on weight loss induced by DXMS: five weeks
Summary of the method: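 Male C57BL/6J mice (6 weeks) were held SPF at 25 ± 2 °C, 50 ± 10% humidity and 12 h/12 h light/dark, with 7 days acclimatisation. They were randomised into five groups. DXMS was given i.p. at 2.5 mg/kg, five times weekly for five weeks. Test compound was dosed orally daily; PTH1–34 was given i.p. After five weeks, serum, femurs and tibias were collected. Serum ALP, OT/BGT, OPG and Col-1A1 were measured by ELISA kits. Data are mean ± SD.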

[8] = cited from earlier work
CYPs = conditions: phase I metabolic systems, GSH trapping
[9] = IC50 (DO as probe), Notum-catalyzed DO hydrolysis
[10] = 5-MP 20 and 40 mg/kg oral daily, PTH 100 μg/kg/day i.p.
[11] = distal and mid-femur, vs DXMS-challenged mice
[12] = distal femur, DXMS-challenged mice

In the case of COc1c2ccoc2cc2oc(=O)ccc12 [5-MP, 5-methoxypsoralen], the Ki (Notum [1]) is reported as 23.5 nM, the IC50 (Notum [1]; [9]) is reported as 18.7 ± 2.08 nM and the inhibition manner (Notum [1]; inhibition kinetics, DO hydrolysis) is reported as “competitive”. The IC50 (Notum [2]) was 11.2 ± 0.6 nM, the Ki (Notum [2]) was 15.1 nM and the inhibition manner (Notum [2]; inhibition kinetics, OPTS hydrolysis) was “competitive”. The IC50 (F268G Notum) was 1210 nM, the “organ injury (H&E, pathological examination)” value (healthy mice; 14 consecutive days, mice) was “no organ injury was observed” and the overall mortality rate (healthy mice; 14 consecutive days, mice) was 0%. The “serological indicators of organ injury (ALT, AST, CK, CREA)” value (healthy mice; 14 days, vs control) was “no significant difference”, the “serum levels of TC and TG” value (healthy mice; 14 days, vs control) was “decreased” and the spleen coefficient (healthy mice; 14 days, vs control) was “slight decline”. The organ coefficient (healthy mice; 14 days, vs control, except spleen) was “no significant difference”, the “cytotoxicity towards MC3T3-E1 cells” value (MC3T3-E1 cells [3]) was “weak cytotoxicity” and the “effect on ALP levels (osteoblast differentiation)” value (MC3T3-E1 cells [4]) was “dose-dependently mitigate the reduced ALP levels”. The “effect on intracellular calcification (ARS staining)” value (MC3T3-E1 cells [5]) was “significantly reversed the intracellular calcium loss”, the “mRNA levels of Notum, GSK3β, β-catenin, OPN and RUNX2” value (Wnt/β-catenin signaling) was “significantly reversed the abnormal mRNA levels” and the concentration at 2 h ([6]; male, C57BL/6J, mouse, femur, po, 40 mg/kg) was 8.3 nM. For the same compound, the concentration at 3 h ([6]; male, C57BL/6J, mouse, plasma, po, 40 mg/kg) was 44.6 nM, the tissue distribution ([6]; single oral dose 40 mg/kg, mice) was “high exposure in the plasma and the liver” and the “effect on weight loss induced by DXMS” value [7, 10] was “neither PTH (positive control for osteoporosis) nor 5-MP (20 and 40 mg/kg) could significantly reverse the weight loss”. The “serum levels of osteogenic markers (ALP, OT/BGT, OPG, Col-1A1)” value ([7]; 5-MP 20 and 40 mg/kg oral daily, PTH 100 μg/kg/day i.p., vs DXMS) was “substantially increased”, the “bone volume fraction (BV/TV) and bone mineral density (BMD)” value [7, 11] was “significantly enhanced” and the “trabecular and cortical bone thickness (micro-CT)” value [7, 11] was “significantly improved”. For the same compound, the “immunofluorescence signals of Notum in cortical bone tissues” value [7, 12] was “significantly decreased”, the “immunofluorescence signals of Notum in marrow cavity” value [7, 12] was “hardly decrease” and the “new bone formation (double labeling)” value ([7]; tibia, vs DXMS-challenged group) was “active new bone formation”. The “half-life (t1/2)” value [8] was 4.21 h and the “formation of reactive intermediates” value (CYPs) was “did not detect reactive intermediates”.

COc1c2occc2cc2ccc(=O)oc12 [8-Methoxypsoralen] gave an IC50 (Notum [1]) of 9450 ± 1380 nM.

O=c1oc2cc(O)ccc2c2oc3cc(O)ccc3c12 [Coumestrol] showed an IC50 (Notum [1]) of 12800 ± 2440 nM.

For C[C@@H]1C[C@H]2[C@@H]3CCC4=CC(=O)C=C[C@]4(C)[C@@]3(F)[C@@H](O)C[C@]2(C)[C@@]1(O)C(=O)CO [DXMS, dexamethasone, reference compound], the cells diminished (MC3T3-E1 cells [3]; 200 μmol/L) was “approximately 50%”.

In the case of O=c1ccc2ccc3occc3c2o1 [Isopsoralen], the IC50 (Notum [1]; [9]) is reported as 72.7 ± 5.03 nM, the IC50 (Notum [2]) is reported as 71.9 ± 11 nM and the body weight (healthy mice; 14 consecutive days, mice) is reported as “significantly decreased”. The death of mice (healthy mice; 14 consecutive days, mice) was “the mice began to die”, the “organ injury (H&E, pathological examination)” value (healthy mice; 14 consecutive days, mice) was “varying degrees of organ injury” and the “organ coefficients of the heart, liver and kidney” value (healthy mice; 14 days, vs control) was “remarkably elevated”. The “serum levels of AST and ALT” value (healthy mice; 14 days, vs control) was “elevated”, the “serum levels of CK, UREA and TG” value (healthy mice; 14 days, vs control) was “decrease” and the “cytotoxicity towards MC3T3-E1 cells” value (MC3T3-E1 cells [3]) was “weak cytotoxicity”. The “effect on ALP levels (osteoblast differentiation)” value (MC3T3-E1 cells [4]) was “relatively weak” and the “formation of reactive intermediates” value (CYPs) was “metabolically bioactivated by CYPs to generate reactive intermediates”.

In the case of O=c1ccc2cc3ccoc3cc2o1 [Psoralen], the IC50 (Notum [1]; [9]) is reported as 108 ± 10.4 nM, the IC50 (Notum [2]) is reported as 99.9 ± 10.8 nM and the body weight (healthy mice; 14 consecutive days, mice) is reported as “decreased significantly”. For the same compound, the death of mice (healthy mice; 14 consecutive days, mice) was “no death was observed”, the “organ injury (H&E, pathological examination)” value (healthy mice; 14 consecutive days, mice) was “varying degrees of organ injury” and the “organ coefficients of the heart, liver and kidney” value (healthy mice; 14 days, vs control) was “remarkably elevated”. The “serum levels of ALP, CREA, UREA and TG” value (healthy mice; 14 days, vs control) was “elevate”, the “serum levels of AST and ALT” value (healthy mice; 14 days, vs control) was “elevated” and the “cytotoxicity towards MC3T3-E1 cells” value (MC3T3-E1 cells [3]) was “weak cytotoxicity”. The “effect on ALP levels (osteoblast differentiation)” value (MC3T3-E1 cells [4]) was “relatively weak”.

In the case of “PTH: parathyroid hormone 1–34, positive drug for treating osteoporosis (SVSEIQLMHNLGKHLNSMERVEWLRKKLQDVHNF; Parathyroid hormone; UniProt P01270 32-65, looked up, fragment) [reference compound]”, the “effect on weight loss induced by DXMS” value [7, 10] is reported as “neither PTH (positive control for osteoporosis) nor 5-MP (20 and 40 mg/kg) could significantly reverse the weight loss”.
